# Shown are actives, neighbours in structure and some others; about 2.3% of the full set was active somewhere.
# TRPC4 agonist = TRPC4 (mouse) channel activation; B-score at 10 µM; HEK293 TRPC4beta/mu-opioid, Fluo4 calcium fluorescence; stronger effect = higher value; 310,000 tested, 0.49% active; Q9QUQ5; AID 2237;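 active means B-score above 5 SD of library B-scores, and initial fluorescence ratio not above library mean plus 5 SD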;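 further: positive B-score marks a calcium rise read as TRPC4 activation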
#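 Assay system: HEK293 stable line with TRPC4beta plus mu-opioid receptor. Times: dye 45 min RT, read 110 s. Measured by: kinetic Fluo4 calcium fluorescence. Measure: B score of integrated ratio. Controls: assay buffer as low control, maximal DAMGO as high control.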
# TRPC6 activator = activators of mouse TRPC6 channel | Q61143 | HEK293-TRPC6 membrane potential dye fluorescence; stronger effect = higher value | B-score at 10 µM | 310,000 tested, 0.13% active | AID 2550;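 active means B-score of the integrated fluorescence ratio above library mean plus 3 SD, and starting fluorescence ratio within library mean plus 5 SD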;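 further: higher score means more depolarization so channel activation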
# Target sequence (Q61143 whole entry, looked up): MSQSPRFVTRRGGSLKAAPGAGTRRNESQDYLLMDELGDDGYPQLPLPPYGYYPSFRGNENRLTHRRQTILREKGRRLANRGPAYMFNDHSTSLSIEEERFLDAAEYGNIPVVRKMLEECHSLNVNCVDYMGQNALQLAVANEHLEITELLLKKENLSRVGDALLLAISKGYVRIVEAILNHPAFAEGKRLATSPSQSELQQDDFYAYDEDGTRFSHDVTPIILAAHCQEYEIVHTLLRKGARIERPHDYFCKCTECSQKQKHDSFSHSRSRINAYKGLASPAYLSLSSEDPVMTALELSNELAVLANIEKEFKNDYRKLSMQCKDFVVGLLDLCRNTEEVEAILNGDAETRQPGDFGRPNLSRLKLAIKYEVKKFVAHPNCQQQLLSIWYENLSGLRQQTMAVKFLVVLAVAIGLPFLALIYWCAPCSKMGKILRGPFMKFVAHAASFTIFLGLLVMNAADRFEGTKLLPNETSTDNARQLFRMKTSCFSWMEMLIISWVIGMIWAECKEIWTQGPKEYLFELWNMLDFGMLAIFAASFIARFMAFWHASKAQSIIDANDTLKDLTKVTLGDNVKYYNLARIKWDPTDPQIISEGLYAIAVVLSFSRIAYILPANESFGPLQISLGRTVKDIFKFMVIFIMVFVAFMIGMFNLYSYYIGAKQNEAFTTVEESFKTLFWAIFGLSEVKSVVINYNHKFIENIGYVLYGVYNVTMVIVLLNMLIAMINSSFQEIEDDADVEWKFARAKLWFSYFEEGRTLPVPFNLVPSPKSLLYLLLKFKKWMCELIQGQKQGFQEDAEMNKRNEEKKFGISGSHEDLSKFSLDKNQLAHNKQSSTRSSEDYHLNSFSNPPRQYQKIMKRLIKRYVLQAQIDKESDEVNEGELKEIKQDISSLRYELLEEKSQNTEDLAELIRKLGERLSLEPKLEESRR
# TRPC4 potent = allosterically enhances the mouse TRPC4 cation channel; HEK293 TRPC4beta/mu-opioid, DAMGO EC20, Fluo-4 Ca2+ flux; stronger effect = higher value; Q9QUQ5; 310,000 tested, 0.42% active; B-score at 10 µM;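 active means B-score of calcium response area above 5 SD of library B-scores, with initial fluorescence ratio within 5 SD of library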;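 further: B-score of integrated fluorescence ratio over time as area under calcium response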
# TRPC6 inhibitor = inhibitors of mouse TRPC6 channel; Q61143; HEK293-TRPC6, membrane potential dye, ACh-evoked depolarization; stronger effect = lower value; B-score at 10 µM; 310,000 tested, 1.1% active; AID 2553;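 active means B-score under library mean minus 3 SD, initial fluorescence not abnormally high, positive integrated signal ratio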;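 further: B-score derived from integrated fluorescence ratio over the kinetic read; more negative B-score means stronger inhibition of depolarization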
# TRPC4 inh = blocks the mouse TRPC4 cation channel | AID 2247 | Q9QUQ5 | HEK293 TRPC4beta/mu-opioid, DAMGO-evoked Fluo4 calcium flux; stronger effect = lower value | B-score at 10 µM | 300,000 tested, 0.39% active;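 active means B-score over 3 SD under the library average, no early fluorescence shift, positive overall ratio signal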
#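 Assay system – HEK293 line stably carrying TRPC4beta and mu-opioid receptor · Doses – single dose · Detection – Fluo4 calcium-dye fluorescence, kinetic read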
# TRPC4 sel inh 2 = second check of whether TRPC6 inhibitors also affect mouse TRPC4; shares compounds with TRPC6 inhibitor; HEK293 TRPC4/MOR, membrane potential dye fluorescence; channel activated by saturating DAMGO dose; inhibition, % at 10 µM; 920 tested, 42% active; AID 2776;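 active means compounds whose fluorescence signal differed from control wells by over 3 SD, either direction, in both duplicate plates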
# TRPC4 spec = tests whether TRPC6 inhibitors also affect mouse TRPC4 | 920 tested, 61% active | shares compounds with TRPC6 inhibitor | HEK293 TRPC4/mu-opioid, membrane potential fluorescence | AID 2777 | activity change, negative = inhibition, % at 10 µM;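 active means rise or fall in signal beyond 3 SD of buffer-only wells in both replicate plates, either sign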;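 further: integrated kinetic ratio of fluorescence range over baseline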
# HEK293 MPD ctr 2-1 = parental HEK293 nonspecific activity of TRPC6 inhibitors, second screen; 920 tested, 31% active; parental HEK293 membrane potential dye fluorescence; maximal acetylcholine challenge after compound addition; AID 2779; shares compounds with TRPC6 inhibitor; signal change vs control, % at 10 µM;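 active means membrane potential signal moving either way by over 3 SD of the maximum-effect control, in both duplicate plates, meaning non-specific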
# HEK293 MPD ctr-1 = checks TRPC6 inhibitor effects in parental HEK293 cells. shares compounds with TRPC6 inhibitor. parental HEK293 membrane potential dye fluorescence. membrane potential signal change, % at 10 µM. 920 tested, 60% active;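 active means membrane potential signal shifting up or down by more than 3 SD of buffer-only wells, on both duplicate plates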
# HEK293 MPD ctr-2 = checks TRPC6 modulator effects in parental HEK293 cells. shares compounds with TRPC6 inhibitor. membrane potential dye fluorescence. membrane potential signal change, % at 10 µM. 2,400 tested, 51% active. AID 488924;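 active means membrane potential signal moves up or down beyond 5 SD from buffer-only wells, on both duplicate plates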
# HEK293 MPD ctr 2-2 = second counter-screen for TRPC6 modulators: effect in parental HEK293 cells | AID 488926 | 2,400 tested, 14% active | inhibition, % at 10 µM | shares compounds with TRPC6 inhibitor | membrane potential dye fluorescence; after compound, maximal acetylcholine stimulation;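 active means membrane potential signal drops by more than 5 SD from the mean control signal, in both duplicate plates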;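 further: plate controls were acetylcholine ECmax control wells for no effect and buffer only wells for full effect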
# TRPC4/MOR mod = selectivity of TRPC6 modulators against mouse TRPC4; shares compounds with TRPC6 inhibitor; HEK293 TRPC4/mu-opioid, membrane potential fluorescence; percent change from control (negative = decrease, positive = increase), % at 10 µM; 2,400 tested, 69% active;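 active means membrane potential signal moved up or down beyond 5 SD of buffer control wells, in both duplicate plates, actives on both sides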;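 further: plate controls were assay buffer wells for no effect and DAMGO maximal-effect wells for full effect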
# TRPC4/MOR inh 2 = second check of whether TRPC6 modulators also affect mouse TRPC4. AID 488928. 2,400 tested, 55% active. shares compounds with TRPC6 inhibitor. inhibition, % at 10 µM. HEK293 TRPC4/mu-opioid, membrane potential dye fluorescence; stimulated with maximal-effect DAMGO;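 active means drop in membrane potential signal beyond 5 SD of the control wells in both duplicate plates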;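 further: TRPC4 counter screen for TRPC6 hits run under conditions tuned for TRPC6 not TRPC4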
# TRPC6 inh conf = confirmation of mouse TRPC6 inhibitors | shares compounds with TRPC6 inhibitor | HEK293-TRPC6, membrane potential dye, ACh-evoked depolarization | inhibition, % at 10 µM | 3,300 tested, 43% active | AID 488960;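 active means fluorescence ratio falls more than 5 SD below the full-stimulation control mean, in both duplicate runs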;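 further: integrated fluorescence ratio of peak minus minimum over baseline after agonist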
# TRPC6 act conf = confirmation of mouse TRPC6 activators | 2,800 tested, 11% active | HEK293-TRPC6 membrane potential dye fluorescence, FDSS | activation, % at 10 µM | shares compounds with TRPC6 inhibitor;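 active means ratio signal rise beyond 5 SD above unstimulated control wells' mean, seen in both duplicate runs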;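 further: plate controls were buffer EC0 wells for no effect and acetylcholine ECmax response for full effect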
# Numbers without * were called inactive; i = inactive; . = no result given.
SMILES,TRPC4 agonist,TRPC6 activator,TRPC4 potent,TRPC6 inhibitor,TRPC4 inh,HEK293 MPD ctr-2,HEK293 MPD ctr 2-2,TRPC4/MOR mod,TRPC4/MOR inh 2,TRPC6 inh conf,TRPC6 act conf,others
CCN(CC)CCSc1nnc2c3ccccc3n(Cc3ccccc3)c2n1,i,i,i,-8.2*,i,.,.,.,.,66%*,i,TRPC4 sel inh 2=21%*;TRPC4 spec=12%*;HEK293 MPD ctr 2-1=i;HEK293 MPD ctr-1=-230%*
CC1CCCN(C(=O)c2ccc3c(c2NCCO)C(=O)c2ccccc2C3=O)C1 (stereo not drawn),i,i,i,-5.9*,i,-235%*,i,-36%*,68%*,49%*,i,
CCn1c(/N=C/c2c[nH]c3ccccc23)nc2ccccc21,i,i,i,-8.1*,i,.,.,.,.,53%*,i,TRPC4 sel inh 2=75%*;TRPC4 spec=-9.7%*;HEK293 MPD ctr 2-1=i;HEK293 MPD ctr-1=-165%*
CCOc1cccc(-c2c(C(=O)N/N=C(\C)c3cccs3)nnn2-c2nonc2N)c1,i,i,i,i,i,.,.,.,.,.,.,
CCOc1ccc(C(C(=O)NC2CCCCC2)N(C(=O)Cc2cccs2)c2ccc(-n3cnnn3)c(OC)c2)cc1 (stereo not drawn),i,i,i,i,i,.,.,.,.,.,.,
Cc1ccc2c(c1)sc(-c1ccc(N(C)C)cc1)[n+]2C,i,i,i,-5.5*,i,i,84%*,i,i,56%*,i,
O=C(NCC(=O)N1CCOCC1)c1ccc(Cl)cc1,i,i,i,-9.1*,i,i,i,i,i,i,i,
O=C(CSc1nn(-c2ccccc2)c(=S)s1)Nn1cnnc1,i,i,i,i,i,.,.,.,.,.,.,
COc1cc(C=O)ccc1OC(=O)c1ccncc1,i,i,i,i,i,.,.,.,.,.,.,
CCOC(=O)C1=C(C)OC(N)=C(C#N)C1c1cc2c(cc1Br)OCO2 (stereo not drawn),i,i,i,-5.2*,i,i,i,i,i,i,i,
O=C1CC(=O)Nc2cc(S(=O)(=O)Nc3cccc(C(F)(F)F)c3)ccc2N1,i,i,i,i,i,.,.,.,.,.,.,
Cc1nc2ccc(C(=O)O)cc2c2c1CC(CN)O2 (stereo not drawn),i,i,i,i,i,.,.,.,.,.,.,
Clc1ccc2c(c1)C(N1CCNCC1)=Nc1ccccc1O2,i,i,i,-5.1*,i,i,i,8.0%*,48%*,i,i,
c1ccc(-c2nc(NCc3cccs3)c3ccccc3n2)cc1,i,i,i,i,i,.,.,.,.,.,.,
O=C(CC1Nc2cccc3cccc(c23)NC1=O)Nc1ccc(F)cc1 (stereo not drawn),i,i,i,-5*,i,i,i,-11%*,40%*,i,i,
Cc1ccccc1NC(=O)CCN1CCc2ccccc2C1,i,i,i,i,i,.,.,.,.,.,.,
COc1ccc(NC(=O)CN(C)C(=O)c2cccc(S(=O)(=O)Nc3ccc(OC)cc3)c2)cc1,i,i,i,i,i,.,.,.,.,.,.,
O=C(CSc1nc2c(c(=O)n1-c1ccc(Br)cc1)SCC2)NCC1CCCO1 (stereo not drawn),i,i,i,-5*,i,108%*,i,25%*,32%*,51%*,.,
CCc1cc(=O)oc2c(C)c(OCC(=O)NC3CC(C)(C)NC(C)(C)C3)ccc12,i,i,i,-5.7*,i,-150%*,i,-31%*,36%*,38%*,i,
CCCC(NC(=S)NCC1CCCO1)C12CC3CC(CC(C3)C1)C2 (stereo not drawn),i,i,i,i,i,.,.,.,.,.,.,
O=C(NCc1nnc2c(C(F)(F)F)cc(Cl)cn12)c1cccs1,i,i,i,i,i,.,.,.,.,.,.,
O=C(c1ccc2c(=O)n3c(nc2c1)CCCCC3)N1CCN(c2ccccc2)CC1,i,i,i,i,i,.,.,.,.,.,.,
CC1CCN(CCCNc2cc(NCCO)c([N+](=O)[O-])c3nonc23)CC1,i,i,i,-7.2*,i,.,.,.,.,57%*,i,TRPC4 sel inh 2=i;TRPC4 spec=-29%*;HEK293 MPD ctr 2-1=36%*;HEK293 MPD ctr-1=-454%*
O=[N+]([O-])c1ccc(NC2CCN(Cc3ccccc3)CC2)c([N+](=O)[O-])c1,i,i,i,-6.7*,i,-90%*,i,-17%*,52%*,i,i,
O=C(c1cccn2c(=O)c3ccccc3nc12)N1CCN(Cc2ccc3c(c2)OCO3)CC1,i,i,i,i,i,.,.,.,.,.,.,
CN1C2=C(C(=O)CC(C)(C)C2)C(c2cccs2)C2=C1CC(C)(C)CC2=O,i,i,i,i,i,.,.,.,.,.,.,
COc1ccc(-n2c(-c3ccccc3)c[n+]3c2CCC3)cc1,i,i,i,-5.4*,i,-104%*,i,-18%*,i,40%*,i,
